Source: ChEMBL document CHEMBL1142934, “Molecular modeling of the human P2Y2 receptor and design of a selective agonist, 2'-amino-2'-deoxy-2-thiouridine 5'-triphosphate” (J Med Chem, 2007)

Legend:
Format in all cases: functional, cell-based
P2Y purinoceptor 6 [1] = molecular target: T1, P2Y purinoceptor 6 (Homo sapiens, UniProt Q15077); experiment: Agonist activity at human recombinant P2Y6 receptor expressed in 1321N1 cells assessed as intracellular calcium mobilization
P2Y purinoceptor 2 = P2Y purinoceptor 2 (Homo sapiens, UniProt P41231); experiment: Agonist activity at human recombinant P2Y2 receptor expressed in 1321N1 cells assessed as stimulation of phospholipase C
Procedure, shortened: (§1)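 Human P2Y2, P2Y4 or P2Y6 receptors stably expressed in 1321N1 astrocytoma cells. PLC activation was measured across a concentration range of each nucleotide. Tritiated inositol phosphates formed from a radiolabeled myo-inositol precursor were quantified by a standard ion exchange method. Values are mean ± standard error, N = 3.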

P2Y purinoceptor 4 [2] = molecular target: T2, P2Y purinoceptor 4 (Homo sapiens, UniProt P51582); experiment: Agonist activity at human recombinant P2Y4 receptor expressed in 1321N1 cells assessed as stimulation of phospholipase C
Procedure, shortened: as §1, with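 “method. EC50 was the concentration giving 50% of the maximal effect, fitted with a four-parameter logistic equation.” for “method.”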

P2Y purinoceptor 6 [3] = molecular target: T1, P2Y purinoceptor 6; experiment: Agonist activity at human recombinant P2Y6 receptor expressed in 1321N1 cells assessed as stimulation of phospholipase C
Procedure, shortened: as §1, with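 “method. EC50 was the concentration giving 50% of the maximal effect, fitted with a four-parameter logistic equation.” for “method.”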

P2Y purinoceptor 4 [4] = molecular target: T2, P2Y purinoceptor 4; experiment: Antagonistic activity at human recombinant P2Y4 receptor expressed in 1321N1 cells; settings: filed as antagonist

T1 sequence (Q15077 whole entry): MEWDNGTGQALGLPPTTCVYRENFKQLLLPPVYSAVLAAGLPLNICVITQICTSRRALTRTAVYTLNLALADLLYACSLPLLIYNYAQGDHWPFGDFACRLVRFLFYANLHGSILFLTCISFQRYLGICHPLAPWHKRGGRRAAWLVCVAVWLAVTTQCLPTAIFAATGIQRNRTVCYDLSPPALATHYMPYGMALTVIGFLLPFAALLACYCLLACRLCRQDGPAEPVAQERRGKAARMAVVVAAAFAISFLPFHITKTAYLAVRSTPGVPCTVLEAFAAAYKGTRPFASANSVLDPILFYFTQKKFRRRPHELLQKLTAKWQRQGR
Sequence of P2Y purinoceptor 2 (P41231 whole entry): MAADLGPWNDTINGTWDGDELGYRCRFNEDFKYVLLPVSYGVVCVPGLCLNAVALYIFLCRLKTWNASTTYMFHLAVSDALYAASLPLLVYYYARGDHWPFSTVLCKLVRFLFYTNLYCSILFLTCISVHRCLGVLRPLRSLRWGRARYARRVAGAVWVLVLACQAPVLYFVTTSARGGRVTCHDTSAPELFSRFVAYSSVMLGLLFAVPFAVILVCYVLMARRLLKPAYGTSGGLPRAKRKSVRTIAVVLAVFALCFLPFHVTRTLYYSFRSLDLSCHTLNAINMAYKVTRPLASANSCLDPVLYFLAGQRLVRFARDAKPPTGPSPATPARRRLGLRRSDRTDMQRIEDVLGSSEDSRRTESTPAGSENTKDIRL
T2 sequence (P51582 whole entry): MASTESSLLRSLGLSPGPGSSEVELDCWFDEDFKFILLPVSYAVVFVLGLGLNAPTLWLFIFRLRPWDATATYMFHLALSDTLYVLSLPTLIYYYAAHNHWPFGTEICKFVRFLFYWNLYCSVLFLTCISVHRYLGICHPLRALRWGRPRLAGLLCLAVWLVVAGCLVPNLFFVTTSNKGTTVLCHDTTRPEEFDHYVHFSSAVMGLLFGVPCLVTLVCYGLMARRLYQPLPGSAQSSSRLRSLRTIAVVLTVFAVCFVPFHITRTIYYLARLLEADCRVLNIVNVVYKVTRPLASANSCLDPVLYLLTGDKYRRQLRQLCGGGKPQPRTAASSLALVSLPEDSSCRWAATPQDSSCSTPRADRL

SMILES | EC50 (P2Y purinoceptor 2) | EC50 (P2Y purinoceptor 4 [2]) | EC50 (P2Y purinoceptor 6 [3]) | other results
O=c1ccn([C@@H]2O[C@H](COP(=O)(O)OP(=O)(O)OP(=O)(O)OP(=O)(O)OC[C@H]3O[C@@H](n4ccc(=O)[nH]c4=O)[C@H](O)[C@@H]3O)[C@@H](O)[C@H]2O)c(=O)[nH]1 [DIQUAFOSOL] |  |  |  | EC50 (P2Y purinoceptor 6 [1]): 20 µM (agonist)
O=c1[nH]c(=O)n([C@@H]2O[C@H](COP(=O)(O)OP(=O)(O)OP(=O)(O)O)[C@@H](O)[C@H]2O)cc1Br | 0.75 µM (agonist) |  |  | 
Nc1ccn([C@H]2C[C@H](O)[C@@H](COP(=O)(O)OP(=O)(O)OP(=O)(O)OP(=O)(O)OC[C@H]3O[C@@H](n4ccc(=O)[nH]c4=O)[C@H](O)[C@@H]3O)O2)c(=O)n1 [DENUFOSOL] | 0.27 µM (agonist) |  |  | 
O=c1ccn([C@@H]2O[C@H](COP(=O)(O)OP(=O)(O)OP(=O)(O)OP(=O)(O)OC[C@H]3OC(O)[C@H](O)[C@@H]3O)[C@@H](O)[C@H]2O)c(=O)[nH]1 (some centres not stated) | 1.88 µM (agonist) |  |  | 
CO[C@@H]1[C@H](O)[C@@H](COP(=O)(O)OP(=O)(O)OP(=O)(O)O)O[C@H]1n1ccc(=O)[nH]c1=O | 14.3 µM (agonist) |  |  | 
O=c1ccn([C@@H]2O[C@H](COP(=O)(O)OP(=O)(O)OP(=O)(O)O)[C@@H](O)[C@H]2O)c(=S)[nH]1 | 0.035 µM (agonist) | 0.35 µM (agonist) | 1.5 µM (agonist) | 
Nc1cn([C@@H]2O[C@H](COP(=O)(O)OP(=O)(O)OP(=O)(O)O)[C@@H](O)[C@H]2O)c(=O)[nH]c1=O | 5.6 µM (agonist) |  | 0.333 µM (agonist) | 
O=C(N[C@@H]1[C@H](O)[C@@H](COP(=O)(O)OP(=O)(O)OP(=O)(O)O)O[C@H]1n1ccc(=O)[nH]c1=S)C(F)(F)F | 0.47 µM (agonist) | 8.3 µM (agonist) |  | 
O=c1ccn([C@@H]2O[C@H](COP(=O)(O)OP(=O)(O)OP(=O)(O)S)[C@@H](O)[C@H]2O)c(=O)[nH]1 (some centres not stated) | 0.24 µM (agonist) |  |  | 
Cc1cn([C@@H]2O[C@H](COP(=O)(O)OP(=O)(O)OP(=O)(O)O)[C@@H](O)[C@H]2O)c(=O)[nH]c1=O [THYMIDINE_TRIPHOSPHATE] | 0.48 µM (agonist) | 3.9 µM (agonist) | 0.14 µM (agonist) | 
O=c1ccn([C@H]2C[C@H](O)[C@@H](COP(=O)(O)OP(=O)(O)OP(=O)(O)O)O2)c(=O)[nH]1 | 1.08 µM (agonist) |  |  | 
O=c1ccn([C@@H]2O[C@H](COP(=O)(O)OP(=O)(O)OP(=O)(O)O)[C@@H](O)[C@H]2O)c(=O)[nH]1 [URIDINE TRIPHOSPHATE] | 0.049 µM (agonist) | 0.073 µM (agonist) |  | EC50 (P2Y purinoceptor 6 [1]): > 10 µM (agonist)
CC(=O)N[C@@H]1[C@H](O)[C@@H](COP(=O)(O)OP(=O)(O)OP(=O)(O)O)O[C@H]1n1ccc(=O)[nH]c1=S | 6.5 µM (agonist) |  |  | 
N[C@@H]1[C@H](O)[C@@H](COP(=O)(O)OP(=O)(O)OP(=O)(O)O)O[C@H]1n1ccc(=O)[nH]c1=O | 0.062 µM (agonist) | 1.2 µM (agonist) | > 100 µM | 
Nc1ncnc2c1ncn2[C@@H]1O[C@H](COP(=O)(O)OP(=O)(O)OP(=O)(O)O)[C@@H](O)[C@H]1O |  |  |  | Activity (P2Y purinoceptor 4 [4]): Antagonist; Kb (P2Y purinoceptor 4 [4]): 0.708 µM
N[C@@H]1[C@H](O)[C@@H](COP(=O)(O)OP(=O)(O)OP(=O)(O)O)O[C@H]1n1ccc(=O)[nH]c1=S | 0.008 µM (agonist) | 2.4 µM (agonist) | > 10 µM | 
[N-]=[N+]=Nc1cn([C@@H]2O[C@H](COP(=O)(O)OP(=O)(O)OP(=O)(O)O)[C@@H](O)[C@H]2O)c(=O)[nH]c1=O | 1.8 µM (agonist) |  | 0.467 µM (agonist) | 
O=c1[nH]c(=O)n([C@@H]2O[C@H](COP(=O)(O)OP(=O)(O)OP(=O)(O)O)[C@@H](O)[C@H]2O)cc1I | 0.83 µM (agonist) |  |  | 
